Laboratory results reported in ChEMBL document CHEMBL2331355, “Synthesis, structure activity relationship and mode of action of 3-substitutedphenyl-1-(2,2,8,8-tetramethyl-3,4,9,10-tetrahydro-2H,8H-pyrano[2,3-f]chromen-6-yl)-propenones as novel anticancer agents in human leukaemia HL-60 cells” (Eur J Med Chem, 2013).
Counter-ions that a name gives are not always drawn.

Legend:
Format in all cases: functional
MCF7 = test: Growth inhibition of human MCF7 cells at 2 uM after 48 hrs by MTT assay; conditions: MCF7, 48 h, read-out: GI
HL-60 [1] = test: Induction of mitochondrial membrane potential loss in human HL60 cells at 4 uM after 6 hrs by rhodamine-123 staining method (reference value: 7%)
HL-60 [2] = test: Cell cycle arrest in human HL60 cells assessed as G2/M phase cells at 4 uM after 6 hrs by PI staining-based flow cytometric analysis (reference value: 3%)
HL-60 [3] = test: Cell cycle arrest in human HL60 cells assessed as S phase cells at 4 uM after 6 hrs by PI staining-based flow cytometric analysis (reference value: 49%)
HL-60 [4] = test: Cell cycle arrest in human HL60 cells assessed as accumulation of G0/G1 phase cells at 4 uM after 6 hrs by PI staining-based flow cytometric analysis (reference value: 48%)
HL-60 [5] = test: Induction of apoptosis in human HL60 cells at 4 uM after 6 hrs by PI-staining based flow cytometric analysis (reference value: 0.7 %)
HL-60 [6] = test: Growth inhibition of human HL60 cells at 10 uM after 48 hrs by MTT assay; conditions: HL-60, 48 h, read-out: GI
Summary of the method: (§1)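 MTT assay. Suspension or adherent cells were exposed to compound for 48 h. OD was read at 570 nm (reference 620 nm), with untreated control OD set as 100% viability. Results are percent growth inhibition, mean ± SD of three independent experiments.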

PC-3 = test: Growth inhibition of human PC3 cells at 10 uM after 48 hrs by MTT assay; conditions: PC-3, 48 h, read-out: GI; summary of the method: as §1

With `COc1cccc2c1C(=O)c1c(O)c3c(c(O)c1C2=O)C[C@@](O)(C(=O)CO)C[C@@H]3O[C@H]1C[C@H](N)[C@H](O)[C@H](C)O1` [DOXORUBICIN HYDROCHLORIDE] the inhibition of growth at 2 µM (MCF7) was 90%.

In the case of `CC[C@@]1(O)C(=O)OCc2c1cc1n(c2=O)Cc2cc3ccccc3nc2-1` [CAMPTOTHECIN], the Activity (HL-60 [1]) was 51%, the Activity (HL-60 [2]) was 6% and the Activity (HL-60 [3]) was 6%. It also gave an Activity (HL-60 [4]) of 88% and an Activity (HL-60 [5]) of 69%.

Work on `O=c1[nH]cc(F)c(=O)[nH]1` [FLUOROURACIL] yielded an inhibition of growth at 10 µM (HL-60 [6]) of 84% and an inhibition of growth at 10 µM (PC-3) of 72%.
